Data published in ChEMBL document CHEMBL1158369, “Hansch analysis of substituted benzoic acid benzylidene/furan-2-yl-methylene hydrazides as antimicrobial agents” (Eur J Med Chem, 2009).

Tests used:
Aspergillus niger = test: Antifungal activity against Aspergillus niger after 7 days by tube dilution method; format: functional
Outline: (§1)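 Twofold serial dilutions of test and standard compounds in Sabouraud dextrose broth (I.P.); C. albicans incubated 37 °C for 48 h, A. niger 25 °C for 7 d. Growth read visually; MIC is lowest concentration without visible growth.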

Staphylococcus aureus = test: Antibacterial activity against Staphylococcus aureus after 24 hrs by tube dilution method; format: functional
Outline: (§2)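 Twofold serial dilutions of test and standard compounds in double strength nutrient broth (I.P.); tubes incubated at 37 °C for 24 h. Growth judged visually; MIC taken as lowest concentration with no visible turbidity.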

[1] = Lipophilicity, log P of the compound; format: physicochemical; conditions: octanol/water
Bacillus subtilis = test: Antibacterial activity against Bacillus subtilis after 24 hrs by tube dilution method; format: functional; outline: as §2
Escherichia coli = test: Antibacterial activity against Escherichia coli after 24 hrs by tube dilution method; format: functional; outline: as §2
Candida albicans = test: Antifungal activity against Candida albicans after 48 hrs by tube dilution method; format: functional; outline: as §1

| Structure (SMILES) | -logMIC (Aspergillus niger) | -logMIC (Staphylococcus aureus) | logP [1] | -logMIC (Bacillus subtilis) | -logMIC (Escherichia coli) | -logMIC (Candida albicans) |
| --- | --- | --- | --- | --- | --- | --- |
| COc1ccc(C(=O)N/N=C/c2cccc([N+](=O)[O-])c2)cc1OC | 1.72 | 2.05 | 2.87 | 2.33 | 2.63 | 1.66 |
| COc1ccc(/C=N/NC(=O)c2ccc(OC)c(OC)c2)cc1 | 1.68 | 2.17 | 3.39 | 2.58 | 2.58 | 1.68 |
| COc1ccc(/C=N/NC(=O)c2ccc(N)cc2)cc1 | 1.8 | 1.63 | 2.39 | 2.24 | 2.54 | 1.63 |
| COc1ccc(/C=N/NC(=O)c2ccc([N+](=O)[O-])cc2)cc1 | 1.98 | 1.68 | 3.13 | 2.25 | 2.56 | 1.62 |
| Cc1ccc(C(=O)N/N=C/c2ccco2)cc1 | – | – | 2.84 | – | – | – |
| COc1ccc(/C=N/NC(=O)c2cc([N+](=O)[O-])cc([N+](=O)[O-])c2)cc1OC | 2.08 | 2.38 | 2.83 | 2.51 | 2.68 | 1.78 |
| COc1ccc(/C=N/NC(=O)c2ccc(Cl)cc2)cc1OC | 2.01 | 2.61 | 3.44 | 2.61 | 2.61 | 1.71 |
| Cc1ccc(C(=O)N/N=C/c2cccc([N+](=O)[O-])c2)cc1 | 1.85 | 2.14 | 3.85 | 2.4 | 2.47 | 1.59 |
| O=C(N/N=C/c1cccc([N+](=O)[O-])c1)c1ccc([N+](=O)[O-])cc1 | 1.7 | 1.99 | 3.33 | 2.09 | 2.61 | 1.7 |
| COc1ccc(/C=N/NC(=O)c2ccc(C)cc2)cc1 | 1.88 | 2.24 | 3.64 | 2.32 | 2.54 | 1.63 |
| COc1ccc(/C=N/NC(=O)c2ccc(N)cc2)cc1OC | 1.9 | 1.94 | 2.14 | 2.29 | 2.49 | 1.68 |
| O=C(N/N=C/c1cccc([N+](=O)[O-])c1)c1cc([N+](=O)[O-])ccc1Cl | 1.59 | 2.65 | 3.85 | 2.65 | 2.65 | 1.75 |
| O=C(N/N=C/c1cccc([N+](=O)[O-])c1)c1cccc([N+](=O)[O-])c1 | 1.7 | 1.99 | 3.33 | 2.3 | 2.61 | 1.7 |
| COc1ccc(/C=N/NC(=O)c2ccc(OC)c(OC)c2)cc1OC | 2.04 | 2.07 | 2.42 | 2.34 | 2.64 | 1.74 |
| Nc1ccc(C(=O)N/N=C/c2cccc([N+](=O)[O-])c2)cc1 | 1.8 | 1.98 | 2.6 | 2.29 | 2.56 | 1.66 |
| COc1ccc(/C=N/NC(=O)c2ccccc2Br)cc1OC | 2.06 | 2.52 | 3.71 | 2.35 | 2.63 | 1.76 |
| COc1ccc(/C=N/NC(=O)c2cc([N+](=O)[O-])ccc2Cl)cc1OC | 1.95 | 2.67 | 3.39 | 2.62 | 2.67 | 1.76 |
| O=C(N/N=C/c1cccc([N+](=O)[O-])c1)c1ccccc1Br | 1.75 | 2.35 | 4.17 | 2.65 | 2.49 | 1.75 |
| COc1ccc(/C=N/NC(=O)c2cc([N+](=O)[O-])cc([N+](=O)[O-])c2)cc1 | 1.8 | 2.2 | 3.08 | 2.42 | 2.64 | 1.74 |
| COc1ccc(C(=O)N/N=C/c2ccco2)cc1OC | 1.87 | 1.61 | 1.87 | 1.98 | 2.3 | 1.64 |
| COc1ccc(/C=N/NC(=O)c2ccc(C)cc2)cc1OC | 1.75 | 2.17 | 3.39 | 2.58 | 2.58 | 1.68 |
| O=C(N/N=C/c1cccc([N+](=O)[O-])c1)c1ccc(Cl)cc1 | 1.69 | 2.59 | 3.9 | 2.59 | 2.59 | 1.69 |
| O=C(N/N=C/c1ccco1)c1cc([N+](=O)[O-])cc([N+](=O)[O-])c1 | 1.69 | 1.99 | 2.28 | 2.29 | 2.47 | 1.69 |
| COc1ccc(/C=N/NC(=O)c2cccc([N+](=O)[O-])c2)cc1OC | 1.75 | 2.05 | 2.87 | 2.28 | 2.63 | 1.64 |
| COc1ccc(/C=N/NC(=O)c2ccc([N+](=O)[O-])cc2)cc1OC | 1.75 | 1.99 | 2.87 | 2.34 | 2.63 | 1.72 |
| OC(Cn1cncn1)(Cn1cncn1)c1ccc(F)cc1F [FLUCONAZOLE] | 2.64 | – | – | – | – | 2.64 |
| CCn1cc(C(=O)O)c(=O)c2cc(F)c(N3CCNCC3)cc21 [NORFLOXACIN] | – | 2.61 | – | 2.61 | 2.61 | – |
